From ChEMBL document CHEMBL2434910, “Investigation of 3-aryl-pyrimido[5,4-e][1,2,4]triazine-5,7-diones as small molecule antagonists of β-catenin/TCF transcription” (Bioorg Med Chem Lett, 2013)
Active and inactive are the calls of the source. The calls are words filed in the database; no cut-off is given here.

Tests used:
IEC-6 [1] = test: Antagonist activity at Beta-catenin/TCF in rat IEC-6 cells assessed as inhibition of Wnt-3a-induced axin2 expression up to 1.2 uM preincubated for 6 hrs followed by Wnt-3a induction measured after 12 hrs by qPCR analysis; format: cell-based
Outline: (§1)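 IEC-6 rat intestinal epithelial cells given compound at a range of concentrations for 6 h, then recombinant mouse Wnt-3a (50 ng/mL) added for 12 h. Target transcript quantified by qPCR with gene-specific primers, normalised to U6. The Wnt-3a-stimulated level with no compound is set to 100%. IC50 taken from concentration-response; mean ± SEM reported where available.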

IEC-6 [2] = test: Antagonist activity at Beta-catenin/TCF in rat IEC-6 cells assessed as inhibition of Wnt-3a-induced lgr5 expression up to 1.2 uM preincubated for 6 hrs followed by Wnt-3a induction measured after 12 hrs by qPCR analysis; format: cell-based; outline: as §1
[3] = Antagonist activity at Beta-catenin/TCF in rat IEC-6 cells assessed as inhibition of Wnt-3a-induced lgr5 expression preincubated for 6 hrs followed by Wnt-3a induction measured after 12 hrs by qPCR analysis; format: cell-based; outline: as §1
DLD-1 [4] = test: Downregulation of cyclin D1 protein level in human DLD1 cells at 3 to 10 uM after 20 hrs by Western blotting analysis; format: functional, cell-based
Outline: (§2)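 DLD-1 colorectal cancer cells treated with compound for 20 h in the dark. β-Catenin (free and total pools) and cyclin D1 protein levels assessed by Western blot.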

DLD-1 [5] = test: Downregulation of total beta-catenin protein level in human DLD1 cells at 3 to 10 uM after 20 hrs by Western blotting analysis; format: functional, cell-based; outline: as §2
[6] = Antagonist activity at Beta-catenin/TCF in rat IEC-6 cells assessed as inhibition of Wnt-3a-induced axin2 expression preincubated for 6 hrs followed by Wnt-3a induction measured after 12 hrs by qPCR analysis; format: cell-based; outline: as §1
IEC-6 [7] = test: Antagonist activity at Beta-catenin/TCF in rat IEC-6 cells assessed as inhibition of Wnt-3a-induced axin2 expression up to 179 uM preincubated for 6 hrs followed by Wnt-3a induction measured after 12 hrs by qPCR analysis; format: cell-based; outline: as §1
IEC-6 [8] = test: Antagonist activity at Beta-catenin/TCF in rat IEC-6 cells assessed as inhibition of Wnt-3a-induced lgr5 expression up to 0.7 uM preincubated for 6 hrs followed by Wnt-3a induction measured after 12 hrs by qPCR analysis; format: cell-based; outline: as §1
IEC-6 [9] = test: Antagonist activity at Beta-catenin/TCF in rat IEC-6 cells assessed as inhibition of Wnt-3a-induced axin2 expression up to 0.7 uM preincubated for 6 hrs followed by Wnt-3a induction measured after 12 hrs by qPCR analysis; format: cell-based; outline: as §1
IEC-6 [10] = test: Antagonist activity at Beta-catenin/TCF in rat IEC-6 cells assessed as inhibition of Wnt-3a-induced axin2 expression up to 69 uM preincubated for 6 hrs followed by Wnt-3a induction measured after 12 hrs by qPCR analysis; format: cell-based; outline: as §1
IEC-6 [11] = test: Antagonist activity at Beta-catenin/TCF in rat IEC-6 cells assessed as inhibition of Wnt-3a-induced lgr5 expression up to 69 uM preincubated for 6 hrs followed by Wnt-3a induction measured after 12 hrs by qPCR analysis; format: cell-based; outline: as §1
RKO [12] = test: Antiproliferative activity against human RKO cells assessed as inhibition of colony formation at 0.3 to 0.5 uM after 2 weeks by crystal violet staining-based assay; format: functional, cell-based
Outline: (§3)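 Cells seeded in medium with 10% serum containing the test compound, kept in the dark; surviving colonies counted two weeks after plating. Colony counts are from two independent experiments at each concentration, each run in triplicate.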

DLD-1 [13] = test: Antiproliferative activity against human DLD1 cells assessed as inhibition of colony formation at 0.3 to 0.5 uM after 2 weeks by crystal violet staining-based assay; format: functional, cell-based; outline: as §3
RKO [14] = test: Antiproliferative activity against human RKO cells assessed as inhibition of colony formation at 1 to 3 uM after 2 weeks by crystal violet staining-based assay; format: functional, cell-based
Outline: (§4)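 Colony formation assay. DLD-1 (bi-allelic APC mutation) and RKO (no β-catenin dysregulation) colon cancer cells seeded in medium with 10% serum containing compound. Surviving colonies visualised and counted two weeks after plating. Two independent experiments per concentration, each in triplicate. Compound incubations carried out in the dark.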

DLD-1 [15] = test: Antiproliferative activity against human DLD1 cells assessed as inhibition of colony formation at 1 to 3 uM after 2 weeks by crystal violet staining-based assay; format: functional, cell-based; outline: as §4
SW480 [16] = test: Downregulation of total beta-catenin protein level in human SW480 cells at 3 to 10 uM after 20 hrs by Western blotting analysis; format: functional, cell-based
[17] = Downregulation of free beta-catenin protein level in HEK293T cells after 3 hrs by Western blotting analysis in presence of dominant negative beta-TrCP; format: functional, cell-based; settings: Homo sapiens; HEK-293T
[18] = Downregulation of free beta-catenin protein level in HEK293T cells at 1 to 10 uM after 3 hrs by Western blotting analysis in presence of GSK3-beta antagonist SB216763; format: functional, cell-based; settings: Homo sapiens, HEK-293T
Outline: (§5)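 HEK293T cells treated with 5 μM SB216763 (GSK3β antagonist) together with various concentrations of compound, in the dark. Free and total β-catenin protein assessed by Western blot.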

SW480 [19] = test: Downregulation of free beta-catenin protein level in human SW480 cells at 3 to 10 uM after 20 hrs by Western blotting analysis; format: functional, cell-based
[20] = Downregulation of free beta-catenin protein level in HEK293T cells after 3 hrs by Western blotting analysis in presence of GSK3-beta antagonist SB216763 and proteasome inhibitor MG-132; format: functional, cell-based; settings: Homo sapiens; HEK-293T
SW480 [21] = test: Downregulation of axin2 protein level in human SW480 cells after 20 hrs by Western blotting analysis; format: functional, cell-based
DLD-1 [22] = test: Downregulation of free beta-catenin protein level in human DLD1 cells at 3 to 10 uM after 20 hrs by Western blotting analysis; format: functional, cell-based; outline: as §2
HEK-293T = test: Effect on total beta-catenin protein level in HEK293T cells at 1 to 10 uM after 3 hrs by Western blotting analysis in presence of GSK3-beta antagonist SB216763; format: functional, cell-based; settings: Homo sapiens; outline: as §5
[23] = Metabolic stability in mouse liver microsomes assessed as compound remaining at 1 uM after 10 mins by LC-MS analysis; format: ADME, Microsome; settings: read-out: Stability
Outline: (§6)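 Compound (1 μM) incubated at 37°C with mouse liver microsomes to assess metabolic stability.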

[24] = Metabolic stability in mouse liver microsomes assessed as compound remaining at 1 uM after 30 mins by LC-MS analysis; format: ADME, Microsome; settings: read-out: Stability; outline: as §6
Liver [25] = test: Metabolic stability in mouse liver microsomes assessed as compound remaining at 1 uM after 3 mins by LC-MS analysis; format: ADME, Microsome; settings: 0.05 h; outline: as §6
Liver [26] = test: Metabolic stability in mouse liver microsomes assessed as half life at 1 uM after 1 to 60 mins by LC-MS analysis; format: ADME, Microsome; outline: as §6
[27] = Metabolic stability in mouse liver microsomes assessed as compound remaining at 1 uM after 60 mins by LC-MS analysis; format: ADME, Microsome; settings: read-out: Stability; outline: as §6

COc1ccc(-c2nc3c(=O)n(C)c(=O)nc-3n(CCO)n2)cc1
inhibition (IEC-6 [1]): inactive | inhibition (IEC-6 [2]): inactive

COc1ccc(-c2nc3c(=O)n(C)c(=O)nc-3n(C)n2)cc1
IC50 [3]: 1530 nM | Activity (DLD-1 [4]): Active | Activity (DLD-1 [5]): Active | IC50 [6]: 2670 nM

CCN(CC)CCOc1ccc(-c2nnc3c(n2)c(=O)n(C)c(=O)n3-c2ccccc2)cc1
IC50 [3]: 165000 nM | inhibition (IEC-6 [7]): Active

CCN(CC)CCOc1ccc(-c2nc3c(=O)n(C)c(=O)nc-3n(C)n2)cc1
inhibition (IEC-6 [8]): inactive | inhibition (IEC-6 [9]): inactive

COc1ccc(-c2nc3c(=O)n(C)c(=O)nc-3n(-c3ccccc3)n2)cc1
IC50 [3]: 2100 nM | IC50 [6]: 2670 nM

CCN(CC)CCOc1ccc(-c2nnc3c(n2)c(=O)n(C)c(=O)n3C)cc1
inhibition (IEC-6 [10]): inactive | inhibition (IEC-6 [11]): inactive

Cn1ncnc2c(=O)n(C)c(=O)nc1-2
IC50 [3]: 290 nM | inhibition (RKO [12]): Active | IC50 [6]: 330 nM | inhibition (DLD-1 [13]): Active

COc1c(C[C@@H](C)OC(=O)Oc2ccc(O)cc2)c2c3c(C[C@@H](C)OC(=O)c4ccccc4)c(OC)c(=O)c4c(O)cc(OC)c(c5c(OC)cc(O)c(c1=O)c52)c43 [CALPHOSTIN C]
IC50 [3]: 390 nM | IC50 [6]: 550 nM

Cn1nc(-c2ccc(Cl)cc2)nc2c(=O)n(C)c(=O)nc1-2
IC50 [3]: 1530 nM | inhibition (RKO [14]): Active | inhibition (DLD-1 [15]): Active | Activity (DLD-1 [4]): Active | Activity (DLD-1 [5]): Active | Activity (SW480 [16]): Active | Activity [17]: Active | Activity [18]: Active | Activity (SW480 [19]): Active | Activity [20]: inactive | Activity (SW480 [21]): Dose-dependent effect | IC50 [6]: 1770 nM | Activity (DLD-1 [22]): Active | Activity (HEK-293T): inactive

Oc1nc(-c2ccc(C(F)(F)F)cc2)nc2c1CSCC2
IC50 [3]: 2900 nM | IC50 [6]: 640 nM

CCN(CC)CCOc1ccc(-c2nc3c(=O)n(C)c(=O)nc-3n(-c3ccccc3)n2)cc1
IC50 [3]: 260 nM | remaining at 10 min, 1 µM [23]: 92.2% | remaining at 0.5 h, 1 µM [24]: 70.7% | Stability (Liver [25]): 110% | t1/2 (Liver [26]): 34.7 min | remaining at 1 h, 1 µM [27]: 31.8% | IC50 [6]: 300 nM
